Laboratory results published in ChEMBL document CHEMBL4028906, “Allosteric Inhibitors of SHP2 with Therapeutic Potential for Cancer Treatment” (J Med Chem, 2017).
Active and inactive are the calls of the source. The rule behind the calls is not given here.

Assays:
[1] = species on record: Homo sapiens; experiment: Selectivity ratio of IC50 for TC-PTP (unknown origin) expressed in Escherichia coli BL21(DE3) to IC50 for SHP2 E76A mutant (unknown origin) expressed in Escherichia coli BL21(DE3)
Summary of the method: (§1)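 Ratio of IC50 values from one DIFMUP fluorescence assay (Ex/Em 358/455), room temperature, 0.1 M sodium acetate pH 5.0. His-tagged SHP2 E76A (1.5 nM) or counter-phosphatase purified from E. coli, preincubated 20 min with compound (eight 3-fold dilutions), then DIFMUP added for 20 min. DIFMUP was at Km for each counter-phosphatase. Duplicates; IC50 from at least three independent experiments.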

[2] = Allosteric inhibition of SHP2 E76A mutant (unknown origin) expressed in Escherichia coli BL21(DE3) using DIFMUP as substrate preincubated for 20 mins followed by substrate addition measured after 20 mins by phosphatase assay; design: species or system Homo sapiens
Summary of the method: (§2)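 His-tagged SHP2 constructs expressed in E. coli BL21(DE3) (0.5 mM IPTG, 5 h, 30 °C) and Ni-column purified. 1.5 nM enzyme preincubated 20 min at room temperature with compound in 0.1 M sodium acetate pH 5.0. DIFMUP then added, 20 min further, fluorescence at 358/455 nm. Eight 3-fold dilutions, duplicate wells, IC50 from at least three independent experiments.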

[3] = molecular target: T1, Tyrosine-protein phosphatase non-receptor type 11 (Homo sapiens) (UniProt Q06124); experiment: Allosteric inhibition of SHP2 in human A549 cells harboring KRAS mutant assessed downregulation on ERK1/2 phosphorylation at 5 and 10 uM after 2 hrs by Western blot analysis; assay type: cell-based
T1 sequence (whole entry): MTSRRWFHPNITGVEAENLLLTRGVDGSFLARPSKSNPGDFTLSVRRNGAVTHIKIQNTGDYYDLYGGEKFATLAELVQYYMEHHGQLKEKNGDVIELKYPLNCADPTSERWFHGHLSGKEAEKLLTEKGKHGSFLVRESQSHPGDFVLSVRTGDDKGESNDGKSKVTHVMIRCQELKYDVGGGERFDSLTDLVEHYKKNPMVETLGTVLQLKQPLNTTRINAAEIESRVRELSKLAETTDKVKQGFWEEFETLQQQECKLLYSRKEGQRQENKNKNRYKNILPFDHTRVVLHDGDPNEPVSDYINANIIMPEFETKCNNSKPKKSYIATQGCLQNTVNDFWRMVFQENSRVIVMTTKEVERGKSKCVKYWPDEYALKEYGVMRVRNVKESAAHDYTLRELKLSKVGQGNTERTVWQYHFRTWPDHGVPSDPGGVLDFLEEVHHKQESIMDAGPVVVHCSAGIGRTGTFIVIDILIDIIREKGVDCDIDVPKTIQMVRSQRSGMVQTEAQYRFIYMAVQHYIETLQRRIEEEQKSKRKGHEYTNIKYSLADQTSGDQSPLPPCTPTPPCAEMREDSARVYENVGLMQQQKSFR

[4] = species on record: Homo sapiens; experiment: Selectivity ratio of IC50 for SHP1 (unknown origin) expressed in Escherichia coli BL21(DE3) to IC50 for SHP2 E76A mutant (unknown origin) expressed in Escherichia coli BL21(DE3); summary of the method: as §1
[5] = test system: NCI-H661; experiment: Antiproliferative activity against human NCI-H661 cells at 3 to 6 uM after 2 days by CellTiter-Glo assay; assay type: functional, cell-based
Summary of the method: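 3000 cells/well in 96-well plates, grown overnight, then inhibitor at indicated concentrations for 2 days (48 h). Viability by CellTiter-Glo; mean±s.d., n=3.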

[6] = molecular target: T1, Tyrosine-protein phosphatase non-receptor type 11 (Homo sapiens); experiment: Allosteric inhibition of SHP2 in human A549 cells harboring KRAS mutant assessed as upregulation of YAP Y357 phosphorylation at 5 and 10 uM after 2 hrs by Western blot analysis; assay type: cell-based
[7] = molecular target: T1, Tyrosine-protein phosphatase non-receptor type 11 (Homo sapiens); experiment: Allosteric inhibition of SHP2 in human SF268 cells stably expressing Yap-Luc reporter assessed as reduction in YAP transcriptional activity after 12 hrs by Yap-luciferase reporter gene assay; assay type: cell-based
[8] = Oral bioavailability in nu/nu mouse at 10 mg/kg measured up to 24 hrs postdose by LC/MS/MS analysis; assay type: ADME, organism-based; settings: in vivo
Summary of the method: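 Female nu/nu nude mice dosed IV via tail vein at 5 mg/kg or orally at 10 mg/kg. Blood sampled at 0.083, 0.25, 0.5, 1, 2, 4, 8 and 24 h post-dose (orbital sinus, terminal cardiac puncture; EDTA-2K). Plasma separated at 4 °C, precipitated with acetonitrile containing internal standard, quantified by LC/MS/MS.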

[9] = test system: MV4-11; experiment: Antitumor activity against human MV4-11 cells xenografted in BALB/c mouse assessed as tumor growth inhibition at 10 mg/kg administered qd via oral gavage measured twice weekly relative to control; assay type: functional; settings: MV4-11, po, read-out: TGI
Summary of the method: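 Female BALB/c nude mice given subcutaneous MV4;11 cells (5×10^6, in 50% phenol red-free matrigel in PBS). Once tumours reached about 230 mm³, mice were randomised to vehicle or oral gavage once daily (10 ml/kg). Tumour volume was measured by caliper in two dimensions twice a week, along with body weight. Data given as mean±sem, with significance assessed on day 14.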

[10] = species on record: Homo sapiens; experiment: Selectivity ratio of IC50 for LMW-PTP (unknown origin) expressed in Escherichia coli BL21(DE3) to IC50 for SHP2 E76A mutant (unknown origin) expressed in Escherichia coli BL21(DE3); summary of the method: as §1
[11] = molecular target: Tyrosine-protein phosphatase non-receptor type 2 (Homo sapiens, UniProt P17706); experiment: Inhibition of TC-PTP (unknown origin) expressed in Escherichia coli BL21(DE3) using DIFMUP as substrate preincubated for 20 mins followed by substrate addition measured after 20 mins by phosphatase assay
Summary of the method: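 Phosphatases purified from E. coli and run as for SHP2 E76A: 20 min room-temperature preincubation with compound in 0.1 M sodium acetate pH 5.0, then DIFMUP at each enzyme's Km, 20 min, fluorescence 358/455 nm. Eight 3-fold dilutions in duplicate; IC50 from at least three independent experiments.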

[12] = species on record: Homo sapiens; experiment: Allosteric inhibition of SHP2 E76A mutant (unknown origin) assessed as reduction in SHP2-mediated YAP Y357 peptide dephosphorylation. preincubated for 15 mins before YAP pY357 peptide addition and measured after 15 mins post substrate addition
Summary of the method: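 Purified SHP2 E76A (1.5 nM) preincubated 15 min with 20 μM inhibitor in 20 mM Tris-HCl pH 7.4, 100 mM NaCl, 1 mM EDTA, 2 mM DTT. 100 μM YAP pY357 peptide added for 15 min. Enzyme removed on 30 kD filters; products dot-blotted and probed with p-YAP(Y357) antibody (1:1000) with ECL detection.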

[13] = molecular target: T1, Tyrosine-protein phosphatase non-receptor type 11 (Homo sapiens); experiment: Allosteric inhibition of SHP2 PTP domain (unknown origin) expressed in Escherichia coli BL21(DE3) using DIFMUP as substrate preincubated for 20 mins followed by substrate addition measured after 20 mins by phosphatase assay; summary of the method: as §2
[14] = molecular target: T1, Tyrosine-protein phosphatase non-receptor type 11 (Homo sapiens); experiment: Inhibition of SHP2 in human SF268 cells assessed as downregulation of YAP-mediated ANKRD1 gene expression ay 10 to 20 uM after 2 hrs by qRT-PCR analysis; assay type: cell-based
Summary of the method: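 SF268 cells exposed to DMSO, 10 μM or 20 μM inhibitor for 2 h. RNA extracted, reverse-transcribed, and CTGF, CYR61, ANKRD1 and YAP mRNA quantified by qPCR; mean±s.d., n=3.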

Tyrosine-protein phosphatase non-receptor type 2, sequence (P17706 whole entry): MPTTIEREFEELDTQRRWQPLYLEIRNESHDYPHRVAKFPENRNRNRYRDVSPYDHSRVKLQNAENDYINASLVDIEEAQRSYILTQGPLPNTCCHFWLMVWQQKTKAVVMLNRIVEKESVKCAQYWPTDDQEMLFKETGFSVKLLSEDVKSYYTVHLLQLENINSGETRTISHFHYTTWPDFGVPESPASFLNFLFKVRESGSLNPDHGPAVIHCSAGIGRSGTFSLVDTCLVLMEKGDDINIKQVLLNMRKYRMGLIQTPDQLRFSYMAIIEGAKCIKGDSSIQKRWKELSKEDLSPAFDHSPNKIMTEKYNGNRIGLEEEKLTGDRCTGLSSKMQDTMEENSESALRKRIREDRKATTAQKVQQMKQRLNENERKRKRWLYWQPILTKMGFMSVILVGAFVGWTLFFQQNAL

CC1(N)CCN(c2nc(-c3ccc4cc(Br)ccc4c3)cs2)CC1
Ratio IC50 [1]: > 30 | IC50 [2]: 710 nM | inhibition [3]: inactive | Ratio IC50 [4]: 48 | Activity [5]: Active | inhibition [6]: Active | inhibition [7]: Dose-dependent effect | bioavailability [8]: 67% | inhibition in vivo at 10 mg/kg [9]: 44.6% | Ratio IC50 [10]: > 30 | IC50 [11]: > 100000 nM | inhibition [12]: Active | inhibition [13]: inactive | inhibition [14]: Active
